Calls of active or inactive are those of the source. The rule behind the calls is not given here.
Columns and labels:
Bos taurus = species on record: Bos taurus; test: Displacement of [3H]flumazenil from GABAA/Benzodiazepine receptor in bovine brain at 10 uM
In short: (§1)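 Bovine brain membranes; displacement of specific [3H]flumazenil (Ro15-1788) binding. Percent inhibition measured at 10 μM; Ki determined only when inhibition at that concentration exceeded 80%. Ki given as mean ± SEM of five determinations.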

[1] = Displacement of [3H]flumazenil from GABAA/Benzodiazepine receptor in bovine brain; parameters: species or system Bos taurus; in short: as §1
Mus musculus [2] = test: Anxiolytic activity in CD1 albino mouse at 10 mg/kg, po after 30 mins by light/dark box test; type: functional, organism-based; parameters: dose 10 mg/kg
In short: (§2)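 Male CD-1 mice (22-24 g) given test substance po in 1% CMC (10 mL/kg), tested 30 min later in a light/dark box. Transfers between compartments and time spent in the illuminated side were measured. Values are mean ± SEM of 15-20 mice; compared with controls.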

Mus musculus [3] = test: Anxiolytic activity in CD1 albino mouse at 30 mg/kg, po after 30 mins by light/dark box test; type: functional, organism-based; parameters: dose 30 mg/kg; in short: as §2
Mus musculus [4] = test: Anxiolytic activity in CD1 albino mouse at 30 mg/kg, po after 30 mins by light/dark box test in presence of flumazenil; type: functional, organism-based; parameters: dose 30 mg/kg
In short: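 Light/dark box in male CD-1 mice. Test substance given po in 1% CMC 30 min before the test, with flumazenil 100 mg/kg ip (saline) co-treatment. Transfers between compartments and time in the lit side recorded. Mean ± SEM of 15-20 mice.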

Mus musculus [5] = test: Effect on learning and memory process in CD1 albino mouse assessed as decrease in retention latency at 10 mg/kg, po after 24 hrs by passive avoidance test; type: functional, organism-based; parameters: dose 10 mg/kg
In short: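 Step-through passive avoidance in a two-compartment box (lit and dark compartments joined by a guillotine door). Male CD-1 mice dosed po (1% CMC) 30 min before training; retention tested 24 h later. Training and retention latencies recorded; mean ± SEM of 15-20 mice versus controls.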

Mus musculus [6] = test: Effect on ethanol-induced sleeping time in CD1 albino mouse assessed as increase in duration of loss of righting reflex at 10 mg/kg, po preincubated 30 mins before ethanol challenge; type: functional, organism-based; parameters: dose 10 mg/kg
Mus musculus [7] = test: Effect on ethanol-induced sleeping time in CD1 albino mouse assessed as increase in duration of loss of righting reflex at 30 mg/kg, po preincubated 30 mins before ethanol challenge; type: functional, organism-based; parameters: dose 30 mg/kg

Row | Activity (Bos taurus) [%] | Ki [1] [nM] | SMILES | other results
1 | > 80 | 966 | [O-][n+]1nc2c(I)cnn2c2cc(-c3ccccc3)ccc21 | 
2 | > 80 | 116 | [O-][n+]1nc2ccnn2c2cc(OCc3ccccc3)ccc21 | 
3 | > 80 | 1620 | CCCCCCCCOc1ccc2c(c1)n1ncc(I)c1n[n+]2[O-] | 
4 | > 80 | 2000 | [O-][n+]1nc2c(I)cnn2c2cc(/C=C/c3ccccc3)ccc21 | 
5 | > 80 | 1 | Ic1cnn2c1nnc1ccc(OCc3ccccc3)cc12 | 
6 | > 80 | 12 | CCOC(=O)c1cnn2c1n[n+]([O-])c1ccc(Oc3ccccc3)cc12 | 
7 | 40 |  | CCOC(=O)c1cnn2c1n[n+]([O-])c1ccc(-c3ccccc3)cc12 | 
8 | > 80 | 43 | [O-][n+]1nc2c(I)cnn2c2cc(OCCc3ccccc3)ccc21 | 
9 | > 80 |  | CC(Oc1ccc2c(c1)n1ncc(I)c1n[n+]2[O-])c1ccccc1 (single isomer, unassigned; (-)) | Activity (Mus musculus [2]): Active; Activity (Mus musculus [3]): Active; Activity (Mus musculus [4]): inactive; Activity (Mus musculus [5]): Active; Activity (Mus musculus [6]): inactive; Activity (Mus musculus [7]): inactive
10 | 10 |  | [O-][n+]1nc2ccnn2c2cc(-c3ccccc3)ccc21 | 

Second part, the compound before the results:

Row | SMILES | Activity (Bos taurus) [%] | Ki [1] [nM] | other results
11 | [O-][n+]1nc2c(I)cnn2c2cc(OCc3cccs3)ccc21 | > 80 | 1.2 | 
12 | CC(Oc1ccc2c(c1)n1ncc(I)c1n[n+]2[O-])c1ccccc1 (racemic) |  | 3.4 | 
13 | [O-][n+]1nc2c(-c3ccsc3)cnn2c2cc(Oc3ccccc3)ccc21 | > 80 | 68 | 
14 | O=C(OCc1cccs1)c1cnn2c1n[n+]([O-])c1ccc(Oc3ccccc3)cc12 | > 80 | 0.7 | 
15 | CCOc1ccc2c(c1)n1ncc(C(=O)OCc3cccs3)c1n[n+]2[O-] | > 80 | 0.85 | 
16 | COc1ccccc1COC(=O)c1cnn2c1n[n+]([O-])c1ccc(Oc3ccccc3)cc12 | > 80 | 1.75 | 
17 | CCOc1cnn2c1n[n+]([O-])c1ccc(C(=O)OCc3ccccc3OC)cc12 | > 80 | 0.31 | 
18 | COc1ccccc1COC(=O)c1ccc2c(c1)n1ncc(Cl)c1n[n+]2[O-] | > 80 | 1 | 
19 | [O-][n+]1nc2c(I)cnn2c2cc(OCc3ccc(Cl)cc3)ccc21 | > 80 | 11 | 
20 | CC(COc1ccc2c(c1)n1ncc(I)c1n[n+]2[O-])c1ccccc1 (racemic) | > 80 | 160 | 

— ChEMBL document CHEMBL1158477, “Synthesis, in vivo evaluation, and molecular modeling studies of new pyrazolo[5,1-c][1,2,4]benzotriazine 5-oxide derivatives. Identification of a bifunctional hydrogen bond area related to the inverse agonism” (J Med Chem, 2009)
